Source: ChEMBL document CHEMBL3098047, “Design, synthesis and structure-activity relationships of substituted oxazole-benzamide antibacterial inhibitors of FtsZ” (Bioorg Med Chem Lett, 2014)
≈ marks a conversion by molar mass, not a printed value.

Tested on: not listed separately
Assay: Clearance in Balb/c mouse at 3 mg/kg, iv by LC-MS/MS analysis
Type: ADME, organism-based
Set-up: dose 3 mg/kg, route intravenous
Conditions: in vivo

Compound | clearance [mL/min/kg]
CCc1oc(COc2ccc(F)c(C(N)=O)c2F)nc1-c1ccc(OC)cc1 | 319
CC(Oc1ccc(F)c(C(N)=O)c1F)c1nc(-c2ccc(OC(F)(F)F)cc2)c(Br)o1 (racemic) | 36
CC(Oc1ccc(F)c(C(N)=O)c1F)c1nc(-c2ccc(C(F)(F)F)cc2)c(Br)o1 (racemic) | 22
CCCc1oc(COc2ccc(F)c(C(N)=O)c2F)nc1-c1ccc(Cl)cc1 | 137
NC(=O)c1c(F)ccc(OC(CO)c2nc(-c3ccc(C(F)(F)F)cc3)c(Br)o2)c1F (racemic) | 7

Tested on: Staphylococcus aureus
Assay: Antibacterial activity against Staphylococcus aureus ATCC 29213 by broth microdilution method
Type: functional
Conditions: not given
In short: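 Broth microdilution MIC per CLSI guidelines against S. aureus ATCC 29213; MIC in µg/mL.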

Compound | MIC [µg/mL]
CCc1oc(COc2ccc(F)c(C(N)=O)c2F)nc1-c1ccc(OC)cc1 | 0.12 (≈ 0.309 µM)
CC(Oc1ccc(F)c(C(N)=O)c1F)c1nc(-c2ccc(OC(F)(F)F)cc2)c(Br)o1 (racemic) | 0.12 (≈ 0.237 µM)
CC(Oc1ccc(F)c(C(N)=O)c1F)c1nc(-c2ccc(C(F)(F)F)cc2)c(Br)o1 (racemic) | 0.06 (≈ 0.122 µM)
CCCc1oc(COc2ccc(F)c(C(N)=O)c2F)nc1-c1ccc(Cl)cc1 | 0.03 (≈ 0.0737 µM)
NC(=O)c1c(F)ccc(OC(CO)c2nc(-c3ccc(C(F)(F)F)cc3)c(Br)o2)c1F (racemic) | 0.25 (≈ 0.493 µM)

Tested on: not listed separately
Assay: Half life in mouse microsomes at 10 uM by LC-MS/MS analysis
Type: ADME, Microsome
Conditions: not given
In short: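 Mouse microsomes at 1 mg/mL protein, compound 10 μM, 0.1% v/v DMSO final; started with 1 mM NADPH, stopped with DMSO at 0, 10, 30, 60 min. Acetonitrile extraction, centrifugation, LC-MS of supernatant; half-life in min.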

Compound | half-life at 10 µM [h]
CCc1oc(COc2ccc(F)c(C(N)=O)c2F)nc1-c1ccc(OC)cc1 | 1.19
CC(Oc1ccc(F)c(C(N)=O)c1F)c1nc(-c2ccc(OC(F)(F)F)cc2)c(Br)o1 (racemic) | > 2
CCCc1oc(COc2ccc(F)c(C(N)=O)c2F)nc1-c1ccc(Cl)cc1 | 1.14
NC(=O)c1c(F)ccc(OC(CO)c2nc(-c3ccc(C(F)(F)F)cc3)c(Br)o2)c1F (racemic) | > 2

Tested on: not listed separately
Assay: Half life in CD-1 mouse hepatocytes at 10 uM by LC-MS/MS analysis
Type: ADME, cell-based, Hepatocyte
Conditions: not given
In short: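 Cryopreserved CD-1 mouse hepatocytes (5×10^4 cells), compound 10 μM in duplicate, 0.5% v/v DMSO final; stopped with DMSO at seven time points up to 120 min. Acetonitrile extraction, centrifugation, LC-MS of supernatant; half-life in min.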

Compound | half-life at 10 µM [h]
CCc1oc(COc2ccc(F)c(C(N)=O)c2F)nc1-c1ccc(OC)cc1 | 0.39
CC(Oc1ccc(F)c(C(N)=O)c1F)c1nc(-c2ccc(OC(F)(F)F)cc2)c(Br)o1 (racemic) | 1.69
CCCc1oc(COc2ccc(F)c(C(N)=O)c2F)nc1-c1ccc(Cl)cc1 | 0.298
NC(=O)c1c(F)ccc(OC(CO)c2nc(-c3ccc(C(F)(F)F)cc3)c(Br)o2)c1F (racemic) | 1.19

Tested on: not listed separately
Assay: Kinetic solubility of the compound in PBS buffer at pH 7.4 after 24 hrs by turbidimetric method
Type: physicochemical
Conditions: read-out: Kinetic_solubility
In short: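 Turbidimetric: doubling dilutions in DMSO diluted twenty-fold into PBS pH 7.4, equilibrated 24 h at room temperature, absorbance read at 620 nm. Value is highest concentration with no measurable precipitate.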

Compound | solubility kinetic at 24 h [µg/mL]
NC(=O)c1c(F)ccc(OC(CO)c2nc(-c3ccc(C(F)(F)F)cc3)c(Br)o2)c1F (racemic) | 100 (≈ 197 µM)

Tested on: not listed separately
Assay: Half life in Balb/c mouse at 3 mg/kg, iv by LC-MS/MS analysis
Type: ADME, organism-based
Set-up: dose 3 mg/kg, route intravenous
Conditions: in vivo

Compound | half-life [h]
CCc1oc(COc2ccc(F)c(C(N)=O)c2F)nc1-c1ccc(OC)cc1 | 0.167
CC(Oc1ccc(F)c(C(N)=O)c1F)c1nc(-c2ccc(OC(F)(F)F)cc2)c(Br)o1 (racemic) | 0.883
CC(Oc1ccc(F)c(C(N)=O)c1F)c1nc(-c2ccc(C(F)(F)F)cc2)c(Br)o1 (racemic) | 1.05
CCCc1oc(COc2ccc(F)c(C(N)=O)c2F)nc1-c1ccc(Cl)cc1 | 0.417
NC(=O)c1c(F)ccc(OC(CO)c2nc(-c3ccc(C(F)(F)F)cc3)c(Br)o2)c1F (racemic) | 2.12

Tested on: not listed separately
Assay: AUC in Balb/c mouse at 3 mg/kg, iv by LC-MS/MS analysis
Type: ADME, organism-based
Set-up: dose 3 mg/kg, route intravenous
Conditions: plasma

Compound | AUC [ng·h/mL]
CCc1oc(COc2ccc(F)c(C(N)=O)c2F)nc1-c1ccc(OC)cc1 | 200
CC(Oc1ccc(F)c(C(N)=O)c1F)c1nc(-c2ccc(OC(F)(F)F)cc2)c(Br)o1 (racemic) | 1400
CC(Oc1ccc(F)c(C(N)=O)c1F)c1nc(-c2ccc(C(F)(F)F)cc2)c(Br)o1 (racemic) | 2200
CCCc1oc(COc2ccc(F)c(C(N)=O)c2F)nc1-c1ccc(Cl)cc1 | 400
NC(=O)c1c(F)ccc(OC(CO)c2nc(-c3ccc(C(F)(F)F)cc3)c(Br)o2)c1F (racemic) | 6700

Molecular target: T1, Cell division protein FtsZ (Staphylococcus aureus) (UniProt P0A031)
T1 sequence (whole entry): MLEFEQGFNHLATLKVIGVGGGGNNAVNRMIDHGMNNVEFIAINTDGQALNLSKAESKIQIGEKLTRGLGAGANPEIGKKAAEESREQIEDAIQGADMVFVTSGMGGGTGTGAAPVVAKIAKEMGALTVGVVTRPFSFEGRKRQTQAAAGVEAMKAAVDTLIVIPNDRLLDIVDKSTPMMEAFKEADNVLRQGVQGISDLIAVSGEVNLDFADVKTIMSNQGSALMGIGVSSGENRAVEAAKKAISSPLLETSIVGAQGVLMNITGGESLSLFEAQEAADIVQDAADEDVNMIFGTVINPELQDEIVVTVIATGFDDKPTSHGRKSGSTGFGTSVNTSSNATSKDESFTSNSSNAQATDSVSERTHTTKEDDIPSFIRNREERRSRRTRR
Assay: Inhibition of Staphylococcus aureus ATCC 29213 FtsZ-mediated cell division phenotype
Conditions: not given
In short: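 S. aureus ATCC 29213 cell division inhibition assay run alongside MIC testing; value is the lowest concentration at which an inhibition of cell division phenotype was seen (µg/mL).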

Compound | MIC [µg/mL]
CCc1oc(COc2ccc(F)c(C(N)=O)c2F)nc1-c1ccc(OC)cc1 | 0.12 (≈ 0.309 µM)
CC(Oc1ccc(F)c(C(N)=O)c1F)c1nc(-c2ccc(OC(F)(F)F)cc2)c(Br)o1 (racemic) | 0.12 (≈ 0.237 µM)
CC(Oc1ccc(F)c(C(N)=O)c1F)c1nc(-c2ccc(C(F)(F)F)cc2)c(Br)o1 (racemic) | 0.06 (≈ 0.122 µM)
CCCc1oc(COc2ccc(F)c(C(N)=O)c2F)nc1-c1ccc(Cl)cc1 | 0.015 (≈ 0.0369 µM)
NC(=O)c1c(F)ccc(OC(CO)c2nc(-c3ccc(C(F)(F)F)cc3)c(Br)o2)c1F (racemic) | 0.5 (≈ 0.986 µM)

Tested on: not listed separately
Assay: Initial plasma concentration in Balb/c mouse at 3 mg/kg, iv by LC-MS/MS analysis
Type: ADME, organism-based
Set-up: dose 3 mg/kg, route intravenous
Conditions: not given

Compound | C0 [ng/mL]
CCc1oc(COc2ccc(F)c(C(N)=O)c2F)nc1-c1ccc(OC)cc1 | 1100
CC(Oc1ccc(F)c(C(N)=O)c1F)c1nc(-c2ccc(OC(F)(F)F)cc2)c(Br)o1 (racemic) | 2500
CC(Oc1ccc(F)c(C(N)=O)c1F)c1nc(-c2ccc(C(F)(F)F)cc2)c(Br)o1 (racemic) | 2000
CCCc1oc(COc2ccc(F)c(C(N)=O)c2F)nc1-c1ccc(Cl)cc1 | 1200
NC(=O)c1c(F)ccc(OC(CO)c2nc(-c3ccc(C(F)(F)F)cc3)c(Br)o2)c1F (racemic) | 4200

Tested on: not listed separately
Assay: Volume of distribution in Balb/c mouse at 3 mg/kg, iv by LC-MS/MS analysis
Type: ADME, organism-based
Set-up: dose 3 mg/kg, route intravenous
Conditions: in vivo

Compound | Vd [L/kg]
CCc1oc(COc2ccc(F)c(C(N)=O)c2F)nc1-c1ccc(OC)cc1 | 4.3
CC(Oc1ccc(F)c(C(N)=O)c1F)c1nc(-c2ccc(OC(F)(F)F)cc2)c(Br)o1 (racemic) | 2.7
CC(Oc1ccc(F)c(C(N)=O)c1F)c1nc(-c2ccc(C(F)(F)F)cc2)c(Br)o1 (racemic) | 2
CCCc1oc(COc2ccc(F)c(C(N)=O)c2F)nc1-c1ccc(Cl)cc1 | 5
NC(=O)c1c(F)ccc(OC(CO)c2nc(-c3ccc(C(F)(F)F)cc3)c(Br)o2)c1F (racemic) | 1.3

Tested on: not listed separately
Assay: Chemical stability of the compound in PBS buffer assessed as compound remaining at 10 uM at pH 7.4 after 24 hrs by LC-MS/MS analysis
Type: physicochemical
Conditions: read-out: Stability
In short: (§1)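 Compound at 10 μM in PBS pH 7.4 or neat mouse plasma, 5% v/v DMSO final, incubated 24 h at 37 °C. Samples extracted with acetonitrile and centrifuged; supernatant analysed by LC-MS; reported as % remaining.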

Compound | remaining at 24 h, 10 µM [%]
CCc1oc(COc2ccc(F)c(C(N)=O)c2F)nc1-c1ccc(OC)cc1 | 97
CC(Oc1ccc(F)c(C(N)=O)c1F)c1nc(-c2ccc(OC(F)(F)F)cc2)c(Br)o1 (racemic) | 96
CCCc1oc(COc2ccc(F)c(C(N)=O)c2F)nc1-c1ccc(Cl)cc1 | 98
NC(=O)c1c(F)ccc(OC(CO)c2nc(-c3ccc(C(F)(F)F)cc3)c(Br)o2)c1F (racemic) | 102

Tested on: not listed separately
Assay: Metabolic stability in mouse plasma assessed as compound remaining at 10 uM after 24 hrs by LC-MS/MS analysis
Type: ADME, cell-free
Conditions: read-out: Stability
In short: as §1

Compound | remaining at 24 h, 10 µM [%]
CCc1oc(COc2ccc(F)c(C(N)=O)c2F)nc1-c1ccc(OC)cc1 | 100
CC(Oc1ccc(F)c(C(N)=O)c1F)c1nc(-c2ccc(OC(F)(F)F)cc2)c(Br)o1 (racemic) | 104
CCCc1oc(COc2ccc(F)c(C(N)=O)c2F)nc1-c1ccc(Cl)cc1 | 101
NC(=O)c1c(F)ccc(OC(CO)c2nc(-c3ccc(C(F)(F)F)cc3)c(Br)o2)c1F (racemic) | 100

Tested on: Staphylococcus aureus
Assay: Antibacterial activity against Staphylococcus aureus harboring FtsZ G196A mutant by broth microdilution method
Type: functional
Conditions: not given
In short: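 S. aureus ATCC 29213 derivative with G196A substitution in FtsZ; MIC by broth microdilution following CLSI guidelines; reported in µg/mL.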

Compound | MIC [µg/mL]
CCc1oc(COc2ccc(F)c(C(N)=O)c2F)nc1-c1ccc(OC)cc1 | > 64
NC(=O)c1c(F)ccc(OC(CO)c2nc(-c3ccc(C(F)(F)F)cc3)c(Br)o2)c1F (racemic) | 8 (≈ 15.8 µM)
